# Results taken from PMC2233905 (The Journal of General Physiology, 2004).
# Legend:
# [1] = tested on: IRK1 inward rectifier K^+ channels; conditions: concentrations up to 10 μM; ref Suessbrich et al., 1996; cited from earlier work
# [2] = molecular target: T1, hEag1 channels (Homo sapiens, UniProt O95259); test: Inside-out patch recordings of hEag1 currents; format: cell-based; conditions: for rate of block: inside-out, 500 nM astemizole
# T1 sequence (O95259 1-989): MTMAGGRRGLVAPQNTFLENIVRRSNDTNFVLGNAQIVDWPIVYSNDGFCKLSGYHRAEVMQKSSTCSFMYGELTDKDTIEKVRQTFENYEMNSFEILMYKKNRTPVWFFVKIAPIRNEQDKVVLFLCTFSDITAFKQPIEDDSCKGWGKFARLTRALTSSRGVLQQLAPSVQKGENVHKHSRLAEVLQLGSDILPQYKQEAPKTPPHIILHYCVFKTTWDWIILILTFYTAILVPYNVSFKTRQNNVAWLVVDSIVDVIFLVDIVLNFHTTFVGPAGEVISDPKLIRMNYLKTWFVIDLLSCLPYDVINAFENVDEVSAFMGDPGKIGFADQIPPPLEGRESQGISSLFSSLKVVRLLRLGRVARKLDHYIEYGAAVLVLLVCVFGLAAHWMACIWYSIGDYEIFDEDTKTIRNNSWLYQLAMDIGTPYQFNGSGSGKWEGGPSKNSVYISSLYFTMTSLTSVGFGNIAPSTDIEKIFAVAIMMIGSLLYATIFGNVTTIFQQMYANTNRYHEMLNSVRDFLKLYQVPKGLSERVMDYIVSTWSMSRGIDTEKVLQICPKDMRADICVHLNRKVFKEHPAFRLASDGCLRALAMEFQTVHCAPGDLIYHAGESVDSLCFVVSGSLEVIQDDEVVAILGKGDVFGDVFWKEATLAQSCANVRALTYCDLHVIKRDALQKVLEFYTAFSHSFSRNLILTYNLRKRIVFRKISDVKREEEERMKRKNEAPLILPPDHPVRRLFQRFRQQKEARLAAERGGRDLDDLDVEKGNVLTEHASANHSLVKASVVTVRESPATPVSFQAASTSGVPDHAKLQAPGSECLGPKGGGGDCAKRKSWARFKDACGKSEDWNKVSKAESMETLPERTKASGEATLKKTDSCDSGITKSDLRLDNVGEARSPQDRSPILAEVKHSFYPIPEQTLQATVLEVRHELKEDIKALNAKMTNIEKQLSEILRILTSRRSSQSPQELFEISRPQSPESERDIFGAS
# Summary of the method: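 Inside-out patches from hEag1-expressing cells at room temperature. Pipette: 145 NaCl, 5 KCl, 3 CaCl2, 1 MgCl2, 10 HEPES/NaOH pH 7.4. Successive 6-s pulses at 80 mV with drug applied for 2.5 s. Current ratios to preapplication traces were fitted with a single exponential to give the block time constant.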
# [3] = Ionization: pKa and calculated protonated fractions; format: physicochemical
# Summary of the method: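 Fractions of unprotonated, monoprotonated and diprotonated test compound were calculated from its two pKa values at pH 6.4, 7.4 and 8.4. The diprotonated percentage was 100 × [H+]2 divided by the summed-species denominator. Protonated fractions in the pH 7.4 recording solution were predicted the same way.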
# [4] = molecular target: T1, hEag1 channels; test: Outside-out patch recordings of hEag1 currents; format: cell-based
# Summary of the method: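 Outside-out patches from hEag1-expressing cells at room temperature. Successive 6-s recordings at 80 mV; drug applied to the extracellular face for 2.5 s, then removed. Currents were divided point-wise by control traces, and the time course was fitted with a single exponential to give the block or equilibration time constant and the steady-state fraction blocked.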
# [5] = tested on: cloned HERG; conditions: HEK-293 cells; ref Zhou et al., 1999; cited from earlier work
# [6] = tested on: Eag-like channels 2 (hELK2); conditions: ref Becchetti et al., 2002; cited from earlier work
# [7] = molecular target: T2, hEag2 channels (Homo sapiens, UniProt Q8NCM2); test: hEag2 channels expressed in Xenopus oocytes; format: cell-based
# T2 sequence (Q8NCM2 1-988): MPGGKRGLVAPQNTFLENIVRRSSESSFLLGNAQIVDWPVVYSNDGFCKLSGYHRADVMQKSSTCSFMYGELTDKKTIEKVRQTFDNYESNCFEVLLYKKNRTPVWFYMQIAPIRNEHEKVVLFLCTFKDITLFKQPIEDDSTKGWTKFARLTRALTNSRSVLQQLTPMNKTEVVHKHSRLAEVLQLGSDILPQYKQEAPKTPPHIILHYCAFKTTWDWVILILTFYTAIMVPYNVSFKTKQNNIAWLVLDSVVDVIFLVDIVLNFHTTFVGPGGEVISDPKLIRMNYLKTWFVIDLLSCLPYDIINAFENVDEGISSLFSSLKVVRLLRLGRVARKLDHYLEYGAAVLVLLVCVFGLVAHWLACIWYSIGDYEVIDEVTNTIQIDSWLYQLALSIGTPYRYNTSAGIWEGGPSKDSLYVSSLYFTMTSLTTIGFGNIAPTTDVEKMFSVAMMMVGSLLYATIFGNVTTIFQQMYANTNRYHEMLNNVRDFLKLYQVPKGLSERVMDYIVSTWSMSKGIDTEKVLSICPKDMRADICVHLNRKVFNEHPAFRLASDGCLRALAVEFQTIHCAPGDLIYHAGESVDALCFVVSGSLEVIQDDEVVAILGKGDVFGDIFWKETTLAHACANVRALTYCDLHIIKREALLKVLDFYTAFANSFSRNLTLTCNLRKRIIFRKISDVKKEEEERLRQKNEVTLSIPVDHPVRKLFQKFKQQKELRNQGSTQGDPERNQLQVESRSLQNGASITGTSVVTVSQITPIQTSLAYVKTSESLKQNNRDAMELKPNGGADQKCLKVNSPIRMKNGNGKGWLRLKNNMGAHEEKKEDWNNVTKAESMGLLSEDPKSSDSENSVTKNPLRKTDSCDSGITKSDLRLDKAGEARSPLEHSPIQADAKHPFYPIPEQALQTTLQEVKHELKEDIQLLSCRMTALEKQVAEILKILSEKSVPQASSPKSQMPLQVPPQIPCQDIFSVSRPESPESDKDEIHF
# [8] = tested on: cardiac IsK currents; conditions: concentrations up to 10 μM; ref Suessbrich et al., 1996; cited from earlier work
smiles,measurement,setting,value
COc1ccc(CCN2CCC(Nc3nc4ccccc4n3Cc3ccc(F)cc3)CC2)cc1 [astemizole],effect on current,[1],no significant effects
same,time constant of block in inside-out patches,"[2]; bath pH 6.0, pipette pH 7.4, 80 mV",387 ms
same,reversal of block on 2-s washout during the depolarization,[2]; inside-out patches,did not recover
same,rate of block,[2]; pHint 6.4,6.7 ± 2 s⁻¹
same,rate of block,[2]; pHint 7.4,2.8 ± 0.2 s⁻¹
same,"Diprotonated form, percentile contribution","[3]; pH 6.4, calculated",13.6%
same,"Monoprotonated form, percentile contribution","[3]; pH 6.4, calculated",85.7%
same,"Unprotonated form, percentile contribution","[3]; pH 6.4, calculated",0.7%
same,"Diprotonated form, percentile contribution","[3]; pH 7.4, calculated",1.4%
same,"Monoprotonated form, percentile contribution","[3]; pH 7.4, calculated",91.3%
same,"Unprotonated form, percentile contribution","[3]; pH 7.4, calculated",7.3%
same,predicted protonated fraction,[3]; pH 7.4 recording solution,93%
same,"Diprotonated form, percentile contribution","[3]; pH 8.4, calculated",0.1%
same,"Monoprotonated form, percentile contribution","[3]; pH 8.4, calculated",55.7%
same,"Unprotonated form, percentile contribution","[3]; pH 8.4, calculated",44.2%
same,time constant of block (equilibration of neutral drug) in outside-out patches,"[4]; bath pH 6.0, pipette pH 7.4",1.7 s
same,rate of the equilibration process across the membrane,"[4]; outside-out, bath pH 6.0",0.6 s⁻¹
same,IC50,[5],0.9 nM
same,sensitivity to astemizole,[6],not sensitive
same,IC50,[7],~1500 nM
same,effect on current,[8],no significant effects
